Results on 23 molecules are retold here after ChEMBL document CHEMBL1671821, “Syntheses of 2-amino and 2-halothiazole derivatives as high-affinity metabotropic glutamate receptor subtype 5 ligands and potential radioligands for in vivo imaging” (J Med Chem, 2011).

The term Ki denotes the equilibrium dissociation constant of an inhibitor or competing ligand from its target. Low readings indicate higher affinity, high ones lower affinity.

The target of assay [1] is Metabotropic glutamate receptor 5 (Rattus norvegicus, UniProt P31424). The assay can be described thus: Displacement of [3H]MPEP from mGluR5 in rat brain. It is filed as tissue-based. Put shortly: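 Competition binding on rat brain homogenate mGlu5 against [3H]MPEP at 1.0 nM. Run by the NIMH Psychoactive Drug Screening Program. Ki derived from triplicate determinations, n = 6 for some ligands. Values cited from earlier work were not measured here.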
A general note: In a radioligand displacement assay an active substance lowers the binding of a labelled ligand.

Assay [2] deals with Alpha-2C adrenergic receptor (Homo sapiens, UniProt P18825). Put plainly: Binding affinity to adrenergic Alpha-2C receptor.
Assay [3] has as its target 5-hydroxytryptamine receptor 2B (Homo sapiens, UniProt P41595). The assay can be described thus: Binding affinity to 5HT2B receptor.
Assay [4] deals with Alpha-1A adrenergic receptor (Homo sapiens, UniProt P35348). The assay can be described thus: Binding affinity to adrenergic alpha1A receptor.
Assay [5] concerns the target 5-hydroxytryptamine receptor 5A (Homo sapiens, UniProt P47898). Put plainly: Binding affinity to 5HT5A receptor.
Assay [6] deals with Alpha-1D adrenergic receptor (Homo sapiens, UniProt P25100). The assay can be described thus: Binding affinity to adrenergic Alpha-1D receptor.
Assay [7] deals with Alpha-2B adrenergic receptor (Homo sapiens, UniProt P18089). Put plainly: Binding affinity to adrenergic alpha2B receptor.
Assay [8] concerns the target Beta-2 adrenergic receptor (Homo sapiens, UniProt P07550). The assay can be described thus: Binding affinity to adrenergic beta2 receptor.
The target of another assay is Histamine H4 receptor (Homo sapiens, UniProt Q9H3N8). Put plainly: Binding affinity to histamine H4 receptor.
For assay [9], the target named is Delta-type opioid receptor (Homo sapiens, UniProt P41143). The assay can be described thus: Binding affinity to DOR.
Assay [10] concerns the target 5-hydroxytryptamine receptor 1A (Homo sapiens, UniProt P08908). The assay can be described thus: Binding affinity to 5HT1A receptor.
The target of another assay is Histamine H3 receptor (Homo sapiens, UniProt Q9Y5N1). The assay can be described thus: Binding affinity to histamine H3 receptor.
For assay [11], the target named is Beta-1 adrenergic receptor (Homo sapiens, UniProt P08588). The assay can be described thus: Binding affinity to adrenergic beta1 receptor.
In assay [12] the target is Metabotropic glutamate receptor 6 (Homo sapiens, UniProt O15303). The assay can be described thus: Binding affinity to mGluR6 receptor.
Assay [13] has as its target Sodium-dependent serotonin transporter (Homo sapiens, UniProt P31645). The assay can be described thus: Binding affinity to SERT receptor.
In assay [14] the target is Beta-3 adrenergic receptor (Homo sapiens, UniProt P13945). The assay can be described thus: Binding affinity to adrenergic beta3 receptor.
The target in assay [15] is Muscarinic acetylcholine receptor M2 (Homo sapiens, UniProt P08172). Put plainly: Binding affinity to muscarinic M2 receptor.
A short description of assay [16]: Binding affinity to benzodiazepine receptor in rat brain. In kind it is tissue-based.
The target in assay [17] is Sodium-dependent noradrenaline transporter (Homo sapiens, UniProt P23975). The assay can be described thus: Binding affinity to NET.
The target of another assay is D(4) dopamine receptor (Homo sapiens, UniProt P21917). The assay can be described thus: Binding affinity to dopamine D4 receptor.
In assay [18] the target is Metabotropic glutamate receptor 1 (Homo sapiens, UniProt Q13255). Put plainly: Binding affinity to mGluR1 receptor.
Assay [19] deals with Metabotropic glutamate receptor 2 (Homo sapiens, UniProt Q14416). The assay can be described thus: Binding affinity to mGluR2 receptor.
Assay [20] deals with Alpha-2A adrenergic receptor (Homo sapiens, UniProt P08913). Put plainly: Binding affinity to adrenergic alpha2A receptor.
The next assay addresses Mu-type opioid receptor (Homo sapiens, UniProt P35372). The assay can be described thus: Binding affinity to MOR.
The target in assay [21] is Kappa-type opioid receptor (Homo sapiens, UniProt P41145). Put plainly: Binding affinity to KOR.
The target in assay [22] is 5-hydroxytryptamine receptor 1B (Homo sapiens, UniProt P28222). The assay can be described thus: Binding affinity to 5HT1B receptor.
The target of assay [23] is Muscarinic acetylcholine receptor M1 (Homo sapiens, UniProt P11229). The assay can be described thus: Binding affinity to muscarinic M1 receptor.
A short description of assay [24]: Binding affinity to sigma 2 receptor.
In assay [25] the target is 5-hydroxytryptamine receptor 1D (Homo sapiens, UniProt P28221). The assay can be described thus: Binding affinity to 5HT1D receptor.
In a further assay the target is D(2) dopamine receptor (Homo sapiens, UniProt P14416). The assay can be described thus: Binding affinity to dopamine D2 receptor.
In assay [26] the target is Muscarinic acetylcholine receptor M5 (Homo sapiens, UniProt P08912). The assay can be described thus: Binding affinity to muscarinic M5 receptor.
The target in assay [27] is Alpha-1B adrenergic receptor (Homo sapiens, UniProt P35368). The assay can be described thus: Binding affinity to adrenergic Alpha-1B receptor.
Assay [28] deals with Muscarinic acetylcholine receptor M3 (Homo sapiens, UniProt P20309). Put plainly: Binding affinity to muscarinic M3 receptor.
For assay [29], the target named is Sigma non-opioid intracellular receptor 1 (Homo sapiens, UniProt Q99720). Put plainly: Binding affinity to sigma 1 receptor.
Assay [30] concerns the target 5-hydroxytryptamine receptor 6 (Homo sapiens, UniProt P50406). The assay can be described thus: Binding affinity to 5HT6 receptor.
The target in a further assay is D(1B) dopamine receptor (Homo sapiens, UniProt P21918). The assay can be described thus: Binding affinity to dopamine D5 receptor.
Assay [31] addresses 5-hydroxytryptamine receptor 2A (Homo sapiens, UniProt P28223). The assay can be described thus: Binding affinity to 5HT2A receptor.
For assay [32], the target named is 5-hydroxytryptamine receptor 1E (Homo sapiens, UniProt P28566). Put plainly: Binding affinity to 5HT1E receptor.
The target of another assay is Histamine H2 receptor (Homo sapiens, UniProt P25021). The assay can be described thus: Binding affinity to histamine H2 receptor.
The target of another assay is Histamine H1 receptor (Homo sapiens, UniProt P35367). The assay can be described thus: Binding affinity to histamine H1 receptor.
For the next assay, the target named is D(1A) dopamine receptor (Homo sapiens, UniProt P21728). The assay can be described thus: Binding affinity to dopamine D1 receptor.
The next assay deals with D(3) dopamine receptor (Homo sapiens, UniProt P35462). The assay can be described thus: Binding affinity to dopamine D3 receptor.
The target in assay [33] is Metabotropic glutamate receptor 4 (Homo sapiens, UniProt Q14833). Put plainly: Binding affinity to mGluR4 receptor.
Assay [34] deals with 5-hydroxytryptamine receptor 3A (Homo sapiens, UniProt P46098). The assay can be described thus: Binding affinity to 5HT3 receptor.
The target in assay [35] is 5-hydroxytryptamine receptor 2C (Homo sapiens, UniProt P28335). The assay can be described thus: Binding affinity to 5HT2C receptor.
Assay [36] has as its target Sodium-dependent dopamine transporter (Homo sapiens, UniProt Q01959). Put plainly: Binding affinity to DAT.
A short description of assay [37]: Binding affinity to NMDA receptor PCP binding site.
Assay [38] concerns the target Metabotropic glutamate receptor 8 (Homo sapiens, UniProt O00222). The assay can be described thus: Binding affinity to mGluR8 receptor.
For assay [39], the target named is 5-hydroxytryptamine receptor 7 (Homo sapiens, UniProt P34969). The assay can be described thus: Binding affinity to 5HT7 receptor.
Assay [40] concerns the target Muscarinic acetylcholine receptor M4 (Homo sapiens, UniProt P08173). Put plainly: Binding affinity to muscarinic M4 receptor.
The nature of assay [41]: Binding affinity to GABAA receptor.

Chain of Metabotropic glutamate receptor 5 (P31424 whole entry): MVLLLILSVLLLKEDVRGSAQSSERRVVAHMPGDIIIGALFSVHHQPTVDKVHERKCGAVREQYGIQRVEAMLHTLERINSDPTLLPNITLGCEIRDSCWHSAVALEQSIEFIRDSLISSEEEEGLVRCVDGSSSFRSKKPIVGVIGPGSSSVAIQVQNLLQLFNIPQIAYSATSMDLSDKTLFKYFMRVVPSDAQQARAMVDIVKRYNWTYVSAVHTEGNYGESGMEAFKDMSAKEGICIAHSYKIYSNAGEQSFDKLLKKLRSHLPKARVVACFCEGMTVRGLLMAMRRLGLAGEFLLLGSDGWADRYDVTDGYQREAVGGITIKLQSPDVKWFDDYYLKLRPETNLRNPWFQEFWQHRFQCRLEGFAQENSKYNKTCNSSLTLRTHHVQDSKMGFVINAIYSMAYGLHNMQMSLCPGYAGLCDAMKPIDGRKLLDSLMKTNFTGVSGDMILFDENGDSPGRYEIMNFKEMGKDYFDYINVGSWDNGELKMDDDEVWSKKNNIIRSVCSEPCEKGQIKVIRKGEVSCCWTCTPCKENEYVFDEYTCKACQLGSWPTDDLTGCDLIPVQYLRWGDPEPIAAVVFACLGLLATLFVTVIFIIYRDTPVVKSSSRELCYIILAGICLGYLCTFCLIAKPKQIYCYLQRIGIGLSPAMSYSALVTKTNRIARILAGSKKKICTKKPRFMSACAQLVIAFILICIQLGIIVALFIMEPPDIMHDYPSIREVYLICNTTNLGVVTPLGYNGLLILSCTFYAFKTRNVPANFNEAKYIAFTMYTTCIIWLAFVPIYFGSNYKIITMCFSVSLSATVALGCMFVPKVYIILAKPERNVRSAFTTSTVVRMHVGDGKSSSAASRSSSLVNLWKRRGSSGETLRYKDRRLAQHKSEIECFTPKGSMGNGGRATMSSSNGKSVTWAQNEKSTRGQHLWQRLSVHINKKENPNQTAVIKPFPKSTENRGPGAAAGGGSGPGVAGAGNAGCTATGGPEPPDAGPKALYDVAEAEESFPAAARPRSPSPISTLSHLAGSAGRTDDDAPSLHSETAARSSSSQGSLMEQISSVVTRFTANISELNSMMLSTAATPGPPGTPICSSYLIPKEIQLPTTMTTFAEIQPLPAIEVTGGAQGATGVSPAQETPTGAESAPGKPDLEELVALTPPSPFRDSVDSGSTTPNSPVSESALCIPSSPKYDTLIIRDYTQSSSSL
Chain of Muscarinic acetylcholine receptor M5 (P08912 whole entry): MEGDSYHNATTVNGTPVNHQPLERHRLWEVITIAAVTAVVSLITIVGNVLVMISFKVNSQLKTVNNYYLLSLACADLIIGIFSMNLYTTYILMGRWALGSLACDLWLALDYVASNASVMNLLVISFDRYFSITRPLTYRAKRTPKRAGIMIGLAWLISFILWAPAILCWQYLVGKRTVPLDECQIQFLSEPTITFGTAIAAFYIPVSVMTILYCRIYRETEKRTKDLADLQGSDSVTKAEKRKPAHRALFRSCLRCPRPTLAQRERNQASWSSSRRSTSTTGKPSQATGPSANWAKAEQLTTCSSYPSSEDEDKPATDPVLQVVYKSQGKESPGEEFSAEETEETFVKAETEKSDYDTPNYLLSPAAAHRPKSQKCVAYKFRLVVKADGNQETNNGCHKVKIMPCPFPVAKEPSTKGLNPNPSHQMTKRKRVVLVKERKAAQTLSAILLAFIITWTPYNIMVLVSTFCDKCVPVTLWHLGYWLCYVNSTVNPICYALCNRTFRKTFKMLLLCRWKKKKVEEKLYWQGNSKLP
Chain of Alpha-1D adrenergic receptor (P25100 whole entry): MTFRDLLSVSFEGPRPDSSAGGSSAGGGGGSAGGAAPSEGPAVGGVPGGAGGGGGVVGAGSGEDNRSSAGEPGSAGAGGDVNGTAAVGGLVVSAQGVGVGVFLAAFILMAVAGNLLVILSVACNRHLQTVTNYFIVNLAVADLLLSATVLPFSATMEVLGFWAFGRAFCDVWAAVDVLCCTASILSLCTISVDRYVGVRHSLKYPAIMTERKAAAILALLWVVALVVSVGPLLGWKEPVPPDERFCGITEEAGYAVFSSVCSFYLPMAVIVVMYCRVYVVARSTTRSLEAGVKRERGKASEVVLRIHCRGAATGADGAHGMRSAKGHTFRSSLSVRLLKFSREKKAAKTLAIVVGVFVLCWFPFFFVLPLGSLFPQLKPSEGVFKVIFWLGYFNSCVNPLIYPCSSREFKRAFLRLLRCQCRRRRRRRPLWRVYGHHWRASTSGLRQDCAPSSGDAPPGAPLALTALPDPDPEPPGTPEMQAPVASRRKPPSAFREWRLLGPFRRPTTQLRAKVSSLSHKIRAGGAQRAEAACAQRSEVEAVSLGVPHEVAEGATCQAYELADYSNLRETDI
Chain of D(2) dopamine receptor (P14416 whole entry): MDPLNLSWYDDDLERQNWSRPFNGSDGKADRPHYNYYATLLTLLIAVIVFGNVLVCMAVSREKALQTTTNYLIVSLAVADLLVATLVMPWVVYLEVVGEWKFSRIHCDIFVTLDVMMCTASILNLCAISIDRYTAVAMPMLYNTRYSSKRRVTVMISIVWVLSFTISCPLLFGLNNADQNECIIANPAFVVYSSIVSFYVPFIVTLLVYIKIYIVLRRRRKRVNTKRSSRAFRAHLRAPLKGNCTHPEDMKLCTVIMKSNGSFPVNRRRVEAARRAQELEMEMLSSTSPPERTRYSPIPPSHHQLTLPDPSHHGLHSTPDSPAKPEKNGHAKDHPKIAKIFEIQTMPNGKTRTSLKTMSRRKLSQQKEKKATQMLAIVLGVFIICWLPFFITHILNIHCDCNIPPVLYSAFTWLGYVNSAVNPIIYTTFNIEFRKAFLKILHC
Chain of 5-hydroxytryptamine receptor 1D (P28221 whole entry): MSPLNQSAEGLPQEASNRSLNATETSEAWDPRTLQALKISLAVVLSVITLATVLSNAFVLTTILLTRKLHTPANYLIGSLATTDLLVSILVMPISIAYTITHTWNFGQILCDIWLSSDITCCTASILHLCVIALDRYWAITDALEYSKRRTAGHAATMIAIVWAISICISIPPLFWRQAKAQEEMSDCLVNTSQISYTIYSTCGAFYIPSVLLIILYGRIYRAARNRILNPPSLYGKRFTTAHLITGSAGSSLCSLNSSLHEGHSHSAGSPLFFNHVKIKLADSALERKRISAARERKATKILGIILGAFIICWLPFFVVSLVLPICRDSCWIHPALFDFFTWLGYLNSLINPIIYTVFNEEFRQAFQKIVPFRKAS
Chain of Kappa-type opioid receptor (P41145 whole entry): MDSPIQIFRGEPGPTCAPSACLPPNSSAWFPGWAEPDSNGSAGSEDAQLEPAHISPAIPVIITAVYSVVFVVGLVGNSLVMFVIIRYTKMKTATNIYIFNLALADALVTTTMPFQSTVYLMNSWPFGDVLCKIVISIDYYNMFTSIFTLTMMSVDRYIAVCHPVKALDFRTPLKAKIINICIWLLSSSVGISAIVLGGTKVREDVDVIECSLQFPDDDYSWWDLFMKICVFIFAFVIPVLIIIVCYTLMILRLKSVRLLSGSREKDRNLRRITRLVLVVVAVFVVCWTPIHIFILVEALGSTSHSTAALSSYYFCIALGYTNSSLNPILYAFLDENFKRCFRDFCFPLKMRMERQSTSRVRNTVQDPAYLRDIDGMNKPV
Chain of Metabotropic glutamate receptor 6 (O15303 whole entry): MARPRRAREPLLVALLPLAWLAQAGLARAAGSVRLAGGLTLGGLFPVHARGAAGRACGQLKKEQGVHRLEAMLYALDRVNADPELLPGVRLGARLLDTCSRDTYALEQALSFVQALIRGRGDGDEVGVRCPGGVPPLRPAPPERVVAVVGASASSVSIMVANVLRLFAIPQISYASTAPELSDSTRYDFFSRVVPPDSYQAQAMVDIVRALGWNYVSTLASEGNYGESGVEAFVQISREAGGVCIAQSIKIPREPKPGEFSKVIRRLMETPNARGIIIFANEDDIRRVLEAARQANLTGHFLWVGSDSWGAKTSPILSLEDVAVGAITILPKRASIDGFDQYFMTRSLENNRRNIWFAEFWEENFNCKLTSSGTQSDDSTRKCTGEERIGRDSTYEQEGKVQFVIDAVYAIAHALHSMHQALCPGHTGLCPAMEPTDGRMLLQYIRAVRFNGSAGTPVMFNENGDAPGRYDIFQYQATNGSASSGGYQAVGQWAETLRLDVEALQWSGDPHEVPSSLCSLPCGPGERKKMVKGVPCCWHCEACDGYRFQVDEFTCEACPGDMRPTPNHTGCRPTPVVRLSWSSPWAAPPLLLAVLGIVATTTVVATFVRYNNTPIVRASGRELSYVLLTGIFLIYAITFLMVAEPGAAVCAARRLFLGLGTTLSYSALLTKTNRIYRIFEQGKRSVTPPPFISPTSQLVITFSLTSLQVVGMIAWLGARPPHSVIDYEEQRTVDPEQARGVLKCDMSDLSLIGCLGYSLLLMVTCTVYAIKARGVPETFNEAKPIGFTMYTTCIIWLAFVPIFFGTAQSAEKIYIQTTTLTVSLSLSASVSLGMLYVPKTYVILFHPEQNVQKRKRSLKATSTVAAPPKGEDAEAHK
Chain of Muscarinic acetylcholine receptor M2 (P08172 whole entry): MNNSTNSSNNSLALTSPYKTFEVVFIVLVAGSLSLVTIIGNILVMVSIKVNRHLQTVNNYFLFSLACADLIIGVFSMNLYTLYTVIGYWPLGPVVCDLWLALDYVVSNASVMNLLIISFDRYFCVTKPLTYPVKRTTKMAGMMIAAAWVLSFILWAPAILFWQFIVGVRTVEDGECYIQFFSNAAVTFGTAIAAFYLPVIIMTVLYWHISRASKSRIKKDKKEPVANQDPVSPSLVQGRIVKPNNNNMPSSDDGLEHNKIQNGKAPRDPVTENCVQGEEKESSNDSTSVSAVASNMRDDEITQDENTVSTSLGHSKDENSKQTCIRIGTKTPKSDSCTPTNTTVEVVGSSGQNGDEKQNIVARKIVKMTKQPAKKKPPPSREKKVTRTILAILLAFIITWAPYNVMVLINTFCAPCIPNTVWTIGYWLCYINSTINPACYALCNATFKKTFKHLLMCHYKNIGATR

On to `N#Cc1cc(F)cc(C#Cc2csc(Br)n2)c1`, for which the Ki in [1] was 0.95 nM.
Molecule `Fc1nc(C#Cc2ccccc2)cs1` yielded a Ki in assay [1] of 122 nM. This Ki is about 130-fold higher than that of the molecule before.
Still for that read-out and setting: the value for `N#Cc1cc(F)cc(C#Cc2csc(Cl)n2)c1` was 0.4 nM.
On the same count and under the same terms, the value for `COc1cccc(C#Cc2csc(Cl)n2)c1` was 8.1 nM.
Same read-out and setting: the same measure for `COc1cccc(C#Cc2csc(I)n2)c1`: 133 nM.
In turn, `Cc1nc(C#Cc2cc(F)cc(C#N)c2)cs1` yielded a Ki in assay [1] of 0.08 nM.
On the same count and under the same terms, the same measure for `N#Cc1cccc(C#Cc2csc(I)n2)c1`: 4.2 nM; for `N#CCc1cccc(C#Cc2csc(I)n2)c1`: 23.3 nM; for `N#Cc1cccc(C#Cc2csc(N)n2)c1`: 0.9 nM.
The same measure, in the same setting: the same measure for `N#Cc1cccc(C#Cc2csc(Br)n2)c1`: 3.7 nM.
Still for that read-out and setting: the value for `N#CCc1cccc(C#Cc2csc(F)n2)c1` was 3.9 nM.
With `N#Cc1cccc(C#Cc2csc(F)n2)c1`, in [1], the affinity, expressed as Ki, was 1.6 nM.
On the same count and under the same terms, the value for `COc1cccc(C#Cc2csc(Br)n2)c1` was 22.3 nM; that for `N#Cc1cccc(C#Cc2csc(Cl)n2)c1` was 0.27 nM; that for `N#CCc1cccc(C#Cc2csc(Br)n2)c1` was 3.3 nM.
In assay [1], `COc1cccc(C#Cc2csc(N)n2)c1` had a Ki of 18.6 nM.
As for `N#Cc1cc(F)cc(C#Cc2csc(F)n2)c1`, the Ki in assay [2], in [3], in assay [4], in assay [5], in assay [6] and in [7] was greater than 10 µM each time. The Ki (in [8]; at Histamine H4 receptor; in assay [9]; in [10]; at Histamine H3 receptor; in [11]) was greater than 10 µM in each case. The inhibitory constant (Ki) in assay [12], in assay [13], in [14], in [15], in assay [16] and in [17] was greater than 10 µM throughout. For the same molecule, the Ki (at D(4) dopamine receptor; in [18]; in assay [19]; in assay [20]; on Mu-type opioid receptor; in assay [21]) was greater than 10 µM in each case. In addition, the Ki (in assay [22]; in [23]; in [24]; in assay [25]; at D(2) dopamine receptor; in assay [26]) was greater than 10 µM throughout. The Ki (in [27]; in [28]; in [29]; in [30]; at D(1B) dopamine receptor; in [31]) was greater than 10 µM throughout. For the same molecule, the Ki in assay [32] was greater than 10 µM; on Histamine H2 receptor, greater than 10 µM; on Histamine H1 receptor, greater than 10 µM; in [1] it was 0.28 nM; on D(1A) dopamine receptor, greater than 10 µM; at D(3) dopamine receptor it was greater than 10 µM. The Ki in assay [33], in assay [34], in [35], in assay [36], in [37] and in assay [38] was greater than 10 µM in each case. The Ki in assay [39], in [40] and in assay [41] was greater than 10 µM each time.
With `N#CCc1cccc(C#Cc2csc(N)n2)c1`, the inhibitory constant (Ki) in assay [1] was found to be 5.9 nM.
Still for that read-out and setting: the value for `N#CCc1cccc(C#Cc2csc(Cl)n2)c1` was 3.1 nM.
Regarding `N#Cc1cc(F)cc(C#Cc2csc(I)n2)c1`, the Ki in [1] was determined as 1.3 nM. Against the preceding molecule, the Ki is about 2.4-fold lower.
On the same count and under the same terms, the value for `N#Cc1cc(F)cc(C#Cc2csc(N)n2)c1` was 0.25 nM.
In turn, `N#Cc1cc(F)cc(C#Cc2csc(CF)n2)c1` had an inhibition constant (Ki) in assay [1] of 0.036 nM.
Still for that read-out and setting: the same measure for `COc1cccc(C#Cc2csc(F)n2)c1`: 22.7 nM.
